Consider 25 compounds from ChEMBL document CHEMBL1155130, “Selective angiotensin II AT2 receptor agonists: Benzamide structure-activity relationships” (Bioorg Med Chem, 2008).

Active and inactive are the calls of the source. The rule behind the calls is not given here. Where only a bound is given, the exact number is not on record here.

In the first assay the target is T1, Type-1 angiotensin II receptor A (Rattus norvegicus, UniProt P25095).
T1 sequence (P25095 whole entry): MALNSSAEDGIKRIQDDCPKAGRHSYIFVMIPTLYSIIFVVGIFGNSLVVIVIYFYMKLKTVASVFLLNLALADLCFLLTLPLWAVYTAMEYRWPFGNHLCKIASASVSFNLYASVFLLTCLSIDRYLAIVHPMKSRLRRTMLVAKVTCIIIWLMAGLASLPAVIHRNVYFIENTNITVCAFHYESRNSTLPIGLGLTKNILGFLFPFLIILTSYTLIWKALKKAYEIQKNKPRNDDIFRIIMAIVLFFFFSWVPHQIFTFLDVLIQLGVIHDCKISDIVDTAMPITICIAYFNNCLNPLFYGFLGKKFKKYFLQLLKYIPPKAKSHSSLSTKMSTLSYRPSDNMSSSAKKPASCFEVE
Put plainly: Displacement of [125]Ang2 from AT1 receptor in rat liver membrane. The assay is classed as cell membranes. An outline of the steps:
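Rat liver membranes (5 mg original tissue per tube) incubated with [125I]Ang II (80,000–85,000 cpm, 0.03 nM) and varying test concentrations in 50 mM Tris–HCl pH 7.4, 100 mM NaCl, 10 mM MgCl2, 1 mM EDTA, 0.025% bacitracin, 0.2% BSA; 25 °C, 2 h. GF/B filtration, gamma counting; one-site fit; triplicate.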
In the case of `CCCCOC(=O)NS(=O)(=O)c1sc(CC(C)C)cc1-c1ccc(C(=O)N2CCCCC2)cc1`, the Ki (usually a dissociation constant, usually derived from enzyme kinetics or from competition with a known ligand) was > 10000 nM.

With `CCCCOC(=O)NS(=O)(=O)c1ccccc1-c1ccc(C(=O)N(CC)CC)cc1`, the Ki was > 10000 nM.

`CCCCOC(=O)NS(=O)(=O)c1ccc(CC(C)C)cc1-c1ccc(Cn2ccnc2)cc1`: the Ki was > 10000 nM.

As to `CCCCOC(=O)NS(=O)(=O)c1sc(CC(C)C)cc1-c1ccc(CC(=O)N(C)C)cc1`, the Ki was > 10000 nM.

Turning to `CCCCOC(=O)NS(=O)(=O)c1sc(CC(C)C)cc1-c1ccc(CN(C)C(C)=O)cc1`, the Ki was > 10000 nM.

Turning to `CCCCOC(=O)NS(=O)(=O)c1ccc(-c2ccccc2)cc1-c1ccc(C(=O)N(CC)CC)cc1`, the Ki was > 10000 nM.

Regarding `CCCCOC(=O)NS(=O)(=O)c1sc(CC(C)C)cc1-c1ccc(C(=O)N(CC)CC)cc1`, the Ki was > 10000 nM.

`CCCCOC(=O)NS(=O)(=O)c1ccc(CC(C)C)cc1-c1ccc(Cn2c(CC)nc3c(C)cc(C)nc32)cc1`: affinity was put at a Ki of 2.1 nM.

Take `CCCCOC(=O)NS(=O)(=O)c1ccc(CC(C)C)cc1-c1ccc(C(=O)N(CC)CC)cc1`: the Ki was > 10000 nM.

On to `CCCCOC(=O)NS(=O)(=O)c1sc(CC(C)C)cc1-c1ccc(C(=O)NCc2ccccc2)cc1`, for which the Ki is > 10000 nM.

As to `CCCCOC(=O)NS(=O)(=O)c1sc(CC(C)C)cc1-c1ccc(C(=O)NC2CC2)cc1`, the Ki is > 10000 nM.

Take `CCCCOC(=O)NS(=O)(=O)c1sc(CC(C)C)cc1-c1ccc(Cn2ccnc2)cc1` [BULOXIBUTID]: the Ki was > 10000 nM.

As to `CCCCOC(=O)NS(=O)(=O)c1sc(CC(C)C)cc1-c1ccc(C(=O)N(C)C)cc1`, the Ki was > 10000 nM.

In the case of `CCCCOC(=O)NS(=O)(=O)c1sc(CC(C)C)cc1-c1ccc(Cn2c(CC)nc3c(C)cc(C)nc32)cc1`, the Ki came out at 1.1 nM.

Turning to `CCCCOC(=O)NS(=O)(=O)c1cc(CC(C)C)ccc1-c1ccc(C(=O)N(CC)CC)cc1`, the Ki was > 10000 nM.

For `CCCCOC(=O)NS(=O)(=O)c1sc(CC(C)C)cc1-c1ccc(C(=O)NC2CCCCC2)cc1`, the Ki was > 10000 nM.

For the compound `CCCCOC(=O)NS(=O)(=O)c1sc(CC(C)C)cc1-c1ccc(C(=O)N2CCOCC2)cc1`, the Ki was > 10000 nM.

Regarding `CCCCOC(=O)NS(=O)(=O)c1sc(CC(C)C)cc1-c1ccc(C(N)=O)cc1`, the Ki was > 10000 nM.

`CCCCOC(=O)NS(=O)(=O)c1ccc(Cc2ccccc2)cc1-c1ccc(C(=O)N(CC)CC)cc1`: the Ki was > 10000 nM.

On to `CCCCOC(=O)NS(=O)(=O)c1cc(Cc2ccccc2)ccc1-c1ccc(C(=O)N(CC)CC)cc1`, for which the Ki was > 10000 nM.

As to `CCCCOC(=O)NS(=O)(=O)c1sc(CC(C)C)cc1-c1ccc(C(=O)N2CCCC2)cc1`, the Ki was > 10000 nM.

Take `CCCCOC(=O)NS(=O)(=O)c1sc(CC(C)C)cc1-c1ccc(C(=O)NC(C)C)cc1`: the Ki is > 10000 nM.

Regarding `CCCCOC(=O)NS(=O)(=O)c1sc(CC(C)C)cc1-c1ccc(C(=O)N(C)Cc2ccccc2)cc1`, the Ki was > 10000 nM.

As to `CCCCOC(=O)NS(=O)(=O)c1ccc(Oc2ccccc2)cc1-c1ccc(C(=O)N(CC)CC)cc1`, the Ki was > 10000 nM.

On to `CCCCOC(=O)NS(=O)(=O)c1sc(CC(C)C)cc1-c1ccc(C(=O)Nc2nccs2)cc1`, for which the Ki was > 10000 nM.

Another assay concerns the target AT2 receptor (Sus scrofa, UniProt A0A4X1W622). Put plainly: Displacement of [125]Ang2 from AT2 receptor in pig uterus membrane. The assay is classed as cell membranes.
As for `CCCCOC(=O)NS(=O)(=O)c1sc(CC(C)C)cc1-c1ccc(C(=O)N2CCCCC2)cc1`, the Ki was 3.2 nM.

In turn, `CCCCOC(=O)NS(=O)(=O)c1ccccc1-c1ccc(C(=O)N(CC)CC)cc1` gave a Ki of 402 nM.

Consider `CCCCOC(=O)NS(=O)(=O)c1sc(CC(C)C)cc1-c1ccc(CC(=O)N(C)C)cc1`, for which the Ki worked out at 7 nM.

In turn, `CCCCOC(=O)NS(=O)(=O)c1sc(CC(C)C)cc1-c1ccc(CN(C)C(C)=O)cc1` came in with a Ki of 8.8 nM.

With `CCCCOC(=O)NS(=O)(=O)c1ccc(-c2ccccc2)cc1-c1ccc(C(=O)N(CC)CC)cc1`, the affinity corresponds to a Ki of 52 nM.

Compound `CCCCOC(=O)NS(=O)(=O)c1sc(CC(C)C)cc1-c1ccc(C(=O)N(CC)CC)cc1` gave a Ki of 3 nM.

On to `CCCCOC(=O)NS(=O)(=O)c1ccc(CC(C)C)cc1-c1ccc(Cn2c(CC)nc3c(C)cc(C)nc32)cc1`, for which the affinity corresponds to a Ki of 0.7 nM.

`CCCCOC(=O)NS(=O)(=O)c1ccc(CC(C)C)cc1-c1ccc(C(=O)N(CC)CC)cc1`: the affinity, expressed as Ki, was 144 nM.

Take `CCCCOC(=O)NS(=O)(=O)c1sc(CC(C)C)cc1-c1ccc(C(=O)NCc2ccccc2)cc1`: the inhibition constant (Ki) was 1 nM.

On to `CCCCOC(=O)NS(=O)(=O)c1sc(CC(C)C)cc1-c1ccc(C(=O)NC2CC2)cc1`, for which the Ki stood at 10.5 nM.

Consider `CCCCOC(=O)NS(=O)(=O)c1sc(CC(C)C)cc1-c1ccc(C(=O)N(C)C)cc1`, for which the affinity corresponds to a Ki of 36.9 nM.

The compound `CCCCOC(=O)NS(=O)(=O)c1sc(CC(C)C)cc1-c1ccc(Cn2c(CC)nc3c(C)cc(C)nc32)cc1` returned a Ki of 2 nM.

For the compound `CCCCOC(=O)NS(=O)(=O)c1cc(CC(C)C)ccc1-c1ccc(C(=O)N(CC)CC)cc1`, the Ki amounted to 122 nM.

Take `CCCCOC(=O)NS(=O)(=O)c1sc(CC(C)C)cc1-c1ccc(C(=O)NC2CCCCC2)cc1`: the Ki is 6.4 nM.

As to `CCCCOC(=O)NS(=O)(=O)c1sc(CC(C)C)cc1-c1ccc(C(=O)N2CCOCC2)cc1`, the Ki was determined as 348 nM.

On to `CCCCOC(=O)NS(=O)(=O)c1sc(CC(C)C)cc1-c1ccc(C(N)=O)cc1`, for which the Ki stood at 106 nM.

`CCCCOC(=O)NS(=O)(=O)c1ccc(Cc2ccccc2)cc1-c1ccc(C(=O)N(CC)CC)cc1`: the Ki is 162 nM.

Regarding `CCCCOC(=O)NS(=O)(=O)c1cc(Cc2ccccc2)ccc1-c1ccc(C(=O)N(CC)CC)cc1`, the Ki was determined as 300 nM.

In turn, `CCCCOC(=O)NS(=O)(=O)c1sc(CC(C)C)cc1-c1ccc(C(=O)N2CCCC2)cc1` came in with a Ki of 6.4 nM.

In turn, `CCCCOC(=O)NS(=O)(=O)c1sc(CC(C)C)cc1-c1ccc(C(=O)NC(C)C)cc1` showed a Ki of 2.6 nM.

`CCCCOC(=O)NS(=O)(=O)c1sc(CC(C)C)cc1-c1ccc(C(=O)N(C)Cc2ccccc2)cc1`: the Ki worked out at 31.5 nM.

Take `CCCCOC(=O)NS(=O)(=O)c1ccc(Oc2ccccc2)cc1-c1ccc(C(=O)N(CC)CC)cc1`: the affinity, expressed as Ki, was 91.7 nM.

For the compound `CCCCOC(=O)NS(=O)(=O)c1sc(CC(C)C)cc1-c1ccc(C(=O)Nc2nccs2)cc1`, affinity was put at a Ki of 10.9 nM.

Another assay concerns NG108-15. Put plainly: Effect on cellular morphology of mouse rat hybrid NG108-15 cells assessed as induction of neurite outgrowth. The assay is classed as functional, cell-based. An outline of the steps:
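NG108-15 cells (passage 18–28) grown in DMEM/10% FBS/HAT/gentamycin, 37 °C, 7% CO2. Plated at 3.6 × 10^4 cells per 35 mm dish, dosed daily for 3 days starting 24 h after plating, ± AT2 antagonist PD 123,319 added 30 min before. Phase-contrast micrographs on day 4. Cells with a neurite longer than one cell body counted as % of total (≥290 cells). Three independent experiments, duplicates, mean ± SEM.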
As for `CCCCOC(=O)NS(=O)(=O)c1ccc(-c2ccccc2)cc1-c1ccc(C(=O)N(CC)CC)cc1`, the result was Active.

Consider `CCCCOC(=O)NS(=O)(=O)c1sc(CC(C)C)cc1-c1ccc(C(=O)N(CC)CC)cc1`, for which the outcome was Active.

`CCCCOC(=O)NS(=O)(=O)c1sc(CC(C)C)cc1-c1ccc(C(=O)NCc2ccccc2)cc1`: the result was Active.
